Laboratory results published in ChEMBL document CHEMBL4823264, “Efficient Dimerization Disruption of Leishmania infantum Trypanothione Reductase by Triazole-phenyl-thiazoles” (J Med Chem, 2021).
Activity calls are given as the source filed them. No cut-off for these calls is given here.

How the values were obtained:
[1] = molecular target: T1, Glutathione reductase, mitochondrial (Homo sapiens) (UniProt P00390); assay: Inhibition of recombinant human GR oxidoreductase activity by DTNB-reagent based spectrophotometric method
T1 sequence (whole entry): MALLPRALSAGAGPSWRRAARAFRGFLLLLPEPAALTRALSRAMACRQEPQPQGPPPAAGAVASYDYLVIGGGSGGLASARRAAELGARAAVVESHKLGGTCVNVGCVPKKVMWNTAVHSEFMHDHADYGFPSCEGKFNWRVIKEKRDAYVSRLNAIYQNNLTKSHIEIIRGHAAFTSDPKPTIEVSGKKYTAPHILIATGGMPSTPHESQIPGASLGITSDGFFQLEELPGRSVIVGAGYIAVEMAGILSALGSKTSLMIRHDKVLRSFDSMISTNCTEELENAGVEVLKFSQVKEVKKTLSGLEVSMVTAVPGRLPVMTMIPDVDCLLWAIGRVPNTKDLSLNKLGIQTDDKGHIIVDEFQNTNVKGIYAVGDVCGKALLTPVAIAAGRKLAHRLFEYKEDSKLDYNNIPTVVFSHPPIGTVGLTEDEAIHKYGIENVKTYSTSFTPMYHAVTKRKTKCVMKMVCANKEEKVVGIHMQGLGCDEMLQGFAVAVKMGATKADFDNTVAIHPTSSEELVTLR
Outline: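 Recombinant hGR (7 nM) assayed at 37 °C in 40 mM HEPES pH 7.5 with 1 mM EDTA, 60 μM NADP+, 150 μM DTNB, 50 μM GSSG, 300 μM NADPH and 1.75% DMSO. TNB formation followed at 412 nm; at least three independent experiments, nonlinear regression.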

THP-1 = assay: Cytotoxicity against human THP-1 cells at 75 uM by LDH assay; type: cell-based; settings: thp-1, 75 µM
Outline: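 PMA-differentiated (100 ng/mL, 24 h) THP-1 macrophages infected with GFP-expressing amastigotes were exposed to compound, and viability was measured by LDH activity. The maximum concentration assayed was 75 μM. Three independent experiments.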

[2] = Drug uptake in Leishmania infantum promastigotes at 25 uM after 1 hr by fluorescence microscopy analysis; type: ADME; settings: in vivo
Outline: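 Log-phase promastigotes exposed to 25 μM compound for 1 h at 26 °C, fixed in […], mounted on polylysine slides and imaged by fluorescence microscopy for blue compound fluorescence.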

[3] = Selectivity index, ratio of EC50 for human HepG2 cells to EC50 for axenic amastigote stage of Leishmania infantum MCAN/ES/89/IPZ229/1/89 infected in human HepG2 cells; type: toxicity, cell-based; settings: read-out: Ratio EC50
[4] = Selectivity index, ratio of EC50 for human HepG2 cells to EC50 for promastigote stage of Leishmania infantum MCAN/ES/89/IPZ229/1/89 infected in human HepG2 cells; type: toxicity, cell-based; settings: read-out: Ratio EC50
[5] = molecular target: Trypanothione reductase (Leishmania infantum) (UniProt A4HSF7); assay: Inhibition of recombinant His-FLAG-tagged Leishmania infantum TryR dimerization expressed in Escherichia coli […] assessed as reduction in TryR dimer at 20 uM using TS2 as substrate after 16 hrs by ELISA relative to control
Outline: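 HIS-FLAG-tagged LiTryR at 400 nM incubated 16 h at 37 °C in 300 mM NaCl, 50 mM Tris pH 8.0 with 3.12–75 μM compound, then centrifuged. Supernatant captured on anti-FLAG plates and detected with anti-HIS-HRP and OPD at 490 nm.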

Sequence of Trypanothione reductase (Leishmania infantum) (A4HSF7 as listed by the source): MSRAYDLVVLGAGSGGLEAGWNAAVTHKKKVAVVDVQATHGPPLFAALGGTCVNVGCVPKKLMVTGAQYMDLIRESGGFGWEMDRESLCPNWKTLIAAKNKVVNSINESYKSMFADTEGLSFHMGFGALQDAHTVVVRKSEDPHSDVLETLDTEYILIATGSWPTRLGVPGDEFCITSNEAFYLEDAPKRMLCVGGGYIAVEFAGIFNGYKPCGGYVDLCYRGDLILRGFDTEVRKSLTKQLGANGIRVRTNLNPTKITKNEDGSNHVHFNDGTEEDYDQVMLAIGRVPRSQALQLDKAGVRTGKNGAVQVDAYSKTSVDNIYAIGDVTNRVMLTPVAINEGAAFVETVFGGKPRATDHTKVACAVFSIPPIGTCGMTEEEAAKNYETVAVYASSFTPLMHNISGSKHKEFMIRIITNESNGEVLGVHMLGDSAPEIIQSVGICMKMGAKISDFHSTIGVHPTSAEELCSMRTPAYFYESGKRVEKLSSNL

SMILES	inhibition [1]	selectivity ratio [3]	also measured
NCCCCc1cn(-c2ccc(-c3nc(-c4ccc(Oc5ccccc5)cc4)c(-c4ccccc4)s3)c(OCCN3CCNC3=O)c2)nn1		≥ 3.3	
NCCCCc1cn(-c2ccc(-c3nc(CCc4ccc(-c5ccccc5)cc4)c(-c4ccccc4)s3)c(OCCN3CCNC3=O)c2)nn1		1.3	
COc1cc(-n2cc(CCCCN)nn2)ccc1-c1nc(CCc2ccccc2)cs1			selectivity ratio [4]: 1.8
COc1cc(-n2cc(CCCCN)nn2)ccc1-c1nc(CCc2ccc(-c3ccccc3)cc2)cs1		1.9	
NCCCc1cn(-c2ccc(-c3nc(CCc4ccc(-c5ccccc5)cc4)cs3)c(OCCN3CCNC3=O)c2)nn1.O=C(O)C(F)(F)F			Activity (THP-1): 100%
NCCNCc1nccn1-c1ccc(-c2nc(CCc3ccc4ccccc4c3)cs2)c(OCCN2CCNC2=O)c1		2.1	selectivity ratio [4]: 2.1; inhibition [5]: 26%
NCCCCc1cn(-c2ccc(-c3nc(CCc4ccc(Oc5ccccc5)cc4)c(-c4ccccc4)s3)c(OCCN3CCNC3=O)c2)nn1		< 1	
NCCNCc1nccn1-c1ccc(-c2nc(CCc3ccc(-c4ccccc4)cc3)cs2)c(OCCN2CCNC2=O)c1			inhibition [5]: 32%
NCCCCc1cn(-c2ccc(-c3nc(-c4ccc(-c5ccccc5)cc4)c(-c4ccccc4)s3)c(OCCN3CCNC3=O)c2)nn1		1.8	

Further lines, with some results ahead:

inhibition [1]	SMILES	selectivity ratio [3]	also measured
inactive	NCCCCc1cn(-c2ccc(-c3nc(CCc4ccc(-c5ccccc5)cc4)cs3)c(OCCN3CCNC3=O)c2)nn1.O=C(O)C(F)(F)F		Activity (THP-1): 100%
inactive	NCCCCc1cn(-c2ccc(-c3nc(CCc4ccccc4)cs3)c(OCCN3CCNC3=O)c2)nn1.O=C(O)C(F)(F)F		Drug uptake [2]: Active
inactive	NCCCCc1cn(-c2ccc(-c3nc(-c4ccccc4)cs3)c(OCCN3CCNC3=O)c2)nn1		
inactive	NCCCCc1cn(-c2ccc(-c3nc(CCc4ccc5ccccc5c4)cs3)c(OCCN3CCNC3=O)c2)nn1		
inactive	NCCCCc1cn(-c2ccc(-c3nc(-c4ccccc4)c(-c4ccccc4)s3)c(OCCN3CCNC3=O)c2)nn1		
